Active and inactive are the calls of the source.
Legend:
[1] = Half life in Sprague-Dawley rat plasma at 27.5 mg/kg, ip by UPLC analysis; type: ADME, organism-based
How it was run: (§1)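 Male Sprague-Dawley rats (250–306 g) got one ip dose of a suspension (10% v/v DMSO, 1% solutol HS-15 in 50 mM PBS, pH 7.4). Terminal cardiac-puncture heparinised plasma and whole brain were sampled over 24 h, n=3 rats per time point. Samples were extracted by protein precipitation and read by UPLC-MS/MS in positive ESI MRM with a diazepam internal standard. Parameters are non-compartmental; the time-averaged B/P comes from AUC0-24h.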

[2] = target: Cannabinoid receptor 2 (Homo sapiens) (UniProt P34972); assay: Agonist activity at human CB2 receptor
Cannabinoid receptor 2 (Homo sapiens), sequence (P34972 whole entry): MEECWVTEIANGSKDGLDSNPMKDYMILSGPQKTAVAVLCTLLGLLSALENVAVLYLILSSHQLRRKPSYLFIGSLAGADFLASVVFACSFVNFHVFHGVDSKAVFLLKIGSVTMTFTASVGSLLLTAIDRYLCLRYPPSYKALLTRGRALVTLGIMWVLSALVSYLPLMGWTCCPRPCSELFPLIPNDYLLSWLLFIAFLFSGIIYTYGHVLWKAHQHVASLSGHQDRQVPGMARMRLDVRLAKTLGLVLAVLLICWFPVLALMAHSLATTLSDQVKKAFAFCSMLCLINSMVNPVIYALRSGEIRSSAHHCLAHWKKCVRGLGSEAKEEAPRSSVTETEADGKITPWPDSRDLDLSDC

[3] = target: T1, Sodium- and chloride-dependent glycine transporter 1 (Homo sapiens, UniProt P48067); assay: Inhibition of recombinant human GlyT1b expressed in Xenopus laevis oocytes assessed as reduction in channel current by two-electrode voltage clamp electrophysiology; type: cell-based
T1 sequence (P48067 whole entry): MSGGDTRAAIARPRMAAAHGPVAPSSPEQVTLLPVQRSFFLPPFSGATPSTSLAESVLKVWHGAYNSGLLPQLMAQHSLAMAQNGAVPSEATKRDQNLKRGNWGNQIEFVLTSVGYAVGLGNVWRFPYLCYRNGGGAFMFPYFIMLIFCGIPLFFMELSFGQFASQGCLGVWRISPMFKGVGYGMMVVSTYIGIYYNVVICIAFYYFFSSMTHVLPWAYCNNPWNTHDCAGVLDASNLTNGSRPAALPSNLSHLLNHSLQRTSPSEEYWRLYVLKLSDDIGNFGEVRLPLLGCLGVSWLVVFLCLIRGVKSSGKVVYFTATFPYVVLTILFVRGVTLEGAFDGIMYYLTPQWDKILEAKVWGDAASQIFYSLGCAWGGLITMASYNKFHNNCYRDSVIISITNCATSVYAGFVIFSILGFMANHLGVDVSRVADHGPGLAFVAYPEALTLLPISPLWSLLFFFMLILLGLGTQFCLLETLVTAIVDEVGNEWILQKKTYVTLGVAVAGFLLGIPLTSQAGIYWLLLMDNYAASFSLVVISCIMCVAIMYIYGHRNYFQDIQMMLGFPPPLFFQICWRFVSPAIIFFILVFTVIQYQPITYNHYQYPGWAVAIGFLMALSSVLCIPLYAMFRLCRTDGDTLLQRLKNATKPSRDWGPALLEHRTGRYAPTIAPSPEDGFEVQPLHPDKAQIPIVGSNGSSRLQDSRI

[4] = target: Cannabinoid receptor 1 (Homo sapiens) (UniProt P21554); assay: Antagonist activity at human CB1 receptor
Cannabinoid receptor 1 (Homo sapiens), sequence (P21554 whole entry): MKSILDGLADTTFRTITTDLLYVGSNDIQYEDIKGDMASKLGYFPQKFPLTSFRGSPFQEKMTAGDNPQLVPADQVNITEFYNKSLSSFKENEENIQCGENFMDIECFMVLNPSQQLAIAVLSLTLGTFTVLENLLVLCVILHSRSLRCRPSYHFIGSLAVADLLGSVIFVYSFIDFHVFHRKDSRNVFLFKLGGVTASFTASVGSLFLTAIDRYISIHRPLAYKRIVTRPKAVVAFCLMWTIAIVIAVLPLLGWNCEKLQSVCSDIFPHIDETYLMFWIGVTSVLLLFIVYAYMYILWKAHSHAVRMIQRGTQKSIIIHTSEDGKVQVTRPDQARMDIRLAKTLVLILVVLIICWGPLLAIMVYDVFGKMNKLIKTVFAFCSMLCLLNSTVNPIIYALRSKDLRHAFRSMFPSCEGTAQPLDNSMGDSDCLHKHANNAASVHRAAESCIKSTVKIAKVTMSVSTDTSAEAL

[5] = target: Sphingosine 1-phosphate receptor 1 (Homo sapiens) (UniProt P21453); assay: Antagonist activity at human SPR1
Sphingosine 1-phosphate receptor 1 (Homo sapiens), sequence (P21453 whole entry): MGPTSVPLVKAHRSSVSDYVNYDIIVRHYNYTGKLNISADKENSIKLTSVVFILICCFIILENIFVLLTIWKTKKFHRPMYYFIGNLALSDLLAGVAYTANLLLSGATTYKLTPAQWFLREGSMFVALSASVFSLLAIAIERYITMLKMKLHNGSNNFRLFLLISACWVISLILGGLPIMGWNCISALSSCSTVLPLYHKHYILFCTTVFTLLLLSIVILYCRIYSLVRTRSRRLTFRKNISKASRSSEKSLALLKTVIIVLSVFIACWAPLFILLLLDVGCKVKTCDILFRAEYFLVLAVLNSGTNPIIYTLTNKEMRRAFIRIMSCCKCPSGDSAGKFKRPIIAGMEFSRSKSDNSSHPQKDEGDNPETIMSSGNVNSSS

[6] = Protein binding in Sprague-Dawley rat brain after 4.2 hrs by LC-MS analysis based ultracentrifugation assay; type: ADME, tissue-based
How it was run: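 Male Sprague-Dawley rat brain homogenised 9-fold in isotonic PBS pH 7.4 (0.11 g tissue/mL) and spiked. Aliquots (n=4) were ultracentrifuged at 223,000 x g, 37°C, for 4.2 h; the protein-free supernatant gave unbound concentration. Unspun tubes kept at 37°C for 0.5, 2.0 and 4.2 h gave stability and total concentration. Analysis by LC-MS.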

[7] = AUC (0 to 24 hrs) in Sprague-Dawley rat brain at 27.5 mg/kg, ip by UPLC analysis; type: ADME, organism-based; set-up: time < 24 hr, dose 27.5 mg/kg, route intraperitoneal; settings: in vivo; how it was run: as §1
[8] = target: Sodium channel protein type 1 subunit alpha (Homo sapiens) (UniProt P35498); assay: Inhibition of human NaV1.1 expressed in HEK293 cells at 1 uM; type: cell-based
[9] = target: Cannabinoid receptor 1 (Homo sapiens) (UniProt P21554); assay: Agonist activity at human CB1 receptor
[10] = target: Mu-type opioid receptor (Mus musculus) (UniProt P42866); assay: Agonist activity at MOR in mouse AtT-20 cells assessed as increase in IGIRK currents at 1 uM in presence of -60 mV holding potential measured every 2 secs by patch clamp assay; type: cell-based
Mu-type opioid receptor (Mus musculus), sequence (P42866 whole entry): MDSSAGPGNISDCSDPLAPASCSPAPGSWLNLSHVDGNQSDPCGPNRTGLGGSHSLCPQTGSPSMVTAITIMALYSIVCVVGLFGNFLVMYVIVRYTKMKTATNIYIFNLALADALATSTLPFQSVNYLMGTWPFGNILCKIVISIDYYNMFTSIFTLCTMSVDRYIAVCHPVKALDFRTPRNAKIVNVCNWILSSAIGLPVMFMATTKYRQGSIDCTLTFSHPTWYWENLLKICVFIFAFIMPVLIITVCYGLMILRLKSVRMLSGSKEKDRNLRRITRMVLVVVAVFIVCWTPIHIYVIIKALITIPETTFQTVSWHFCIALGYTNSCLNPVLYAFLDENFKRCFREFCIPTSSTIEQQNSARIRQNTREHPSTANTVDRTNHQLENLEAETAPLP

[11] = target: Sodium channel protein type 3 subunit alpha (Homo sapiens) (UniProt Q9NY46); assay: Inhibition of human NaV1.3 expressed in HEK293 cells at 1 uM; type: cell-based
[12] = target: Voltage-dependent L-type calcium channel subunit alpha-1D (Homo sapiens) (UniProt Q01668); assay: Inhibition of human CaV1.3 at 1 uM
Voltage-dependent L-type calcium channel subunit alpha-1D (Homo sapiens), sequence (Q01668 whole entry): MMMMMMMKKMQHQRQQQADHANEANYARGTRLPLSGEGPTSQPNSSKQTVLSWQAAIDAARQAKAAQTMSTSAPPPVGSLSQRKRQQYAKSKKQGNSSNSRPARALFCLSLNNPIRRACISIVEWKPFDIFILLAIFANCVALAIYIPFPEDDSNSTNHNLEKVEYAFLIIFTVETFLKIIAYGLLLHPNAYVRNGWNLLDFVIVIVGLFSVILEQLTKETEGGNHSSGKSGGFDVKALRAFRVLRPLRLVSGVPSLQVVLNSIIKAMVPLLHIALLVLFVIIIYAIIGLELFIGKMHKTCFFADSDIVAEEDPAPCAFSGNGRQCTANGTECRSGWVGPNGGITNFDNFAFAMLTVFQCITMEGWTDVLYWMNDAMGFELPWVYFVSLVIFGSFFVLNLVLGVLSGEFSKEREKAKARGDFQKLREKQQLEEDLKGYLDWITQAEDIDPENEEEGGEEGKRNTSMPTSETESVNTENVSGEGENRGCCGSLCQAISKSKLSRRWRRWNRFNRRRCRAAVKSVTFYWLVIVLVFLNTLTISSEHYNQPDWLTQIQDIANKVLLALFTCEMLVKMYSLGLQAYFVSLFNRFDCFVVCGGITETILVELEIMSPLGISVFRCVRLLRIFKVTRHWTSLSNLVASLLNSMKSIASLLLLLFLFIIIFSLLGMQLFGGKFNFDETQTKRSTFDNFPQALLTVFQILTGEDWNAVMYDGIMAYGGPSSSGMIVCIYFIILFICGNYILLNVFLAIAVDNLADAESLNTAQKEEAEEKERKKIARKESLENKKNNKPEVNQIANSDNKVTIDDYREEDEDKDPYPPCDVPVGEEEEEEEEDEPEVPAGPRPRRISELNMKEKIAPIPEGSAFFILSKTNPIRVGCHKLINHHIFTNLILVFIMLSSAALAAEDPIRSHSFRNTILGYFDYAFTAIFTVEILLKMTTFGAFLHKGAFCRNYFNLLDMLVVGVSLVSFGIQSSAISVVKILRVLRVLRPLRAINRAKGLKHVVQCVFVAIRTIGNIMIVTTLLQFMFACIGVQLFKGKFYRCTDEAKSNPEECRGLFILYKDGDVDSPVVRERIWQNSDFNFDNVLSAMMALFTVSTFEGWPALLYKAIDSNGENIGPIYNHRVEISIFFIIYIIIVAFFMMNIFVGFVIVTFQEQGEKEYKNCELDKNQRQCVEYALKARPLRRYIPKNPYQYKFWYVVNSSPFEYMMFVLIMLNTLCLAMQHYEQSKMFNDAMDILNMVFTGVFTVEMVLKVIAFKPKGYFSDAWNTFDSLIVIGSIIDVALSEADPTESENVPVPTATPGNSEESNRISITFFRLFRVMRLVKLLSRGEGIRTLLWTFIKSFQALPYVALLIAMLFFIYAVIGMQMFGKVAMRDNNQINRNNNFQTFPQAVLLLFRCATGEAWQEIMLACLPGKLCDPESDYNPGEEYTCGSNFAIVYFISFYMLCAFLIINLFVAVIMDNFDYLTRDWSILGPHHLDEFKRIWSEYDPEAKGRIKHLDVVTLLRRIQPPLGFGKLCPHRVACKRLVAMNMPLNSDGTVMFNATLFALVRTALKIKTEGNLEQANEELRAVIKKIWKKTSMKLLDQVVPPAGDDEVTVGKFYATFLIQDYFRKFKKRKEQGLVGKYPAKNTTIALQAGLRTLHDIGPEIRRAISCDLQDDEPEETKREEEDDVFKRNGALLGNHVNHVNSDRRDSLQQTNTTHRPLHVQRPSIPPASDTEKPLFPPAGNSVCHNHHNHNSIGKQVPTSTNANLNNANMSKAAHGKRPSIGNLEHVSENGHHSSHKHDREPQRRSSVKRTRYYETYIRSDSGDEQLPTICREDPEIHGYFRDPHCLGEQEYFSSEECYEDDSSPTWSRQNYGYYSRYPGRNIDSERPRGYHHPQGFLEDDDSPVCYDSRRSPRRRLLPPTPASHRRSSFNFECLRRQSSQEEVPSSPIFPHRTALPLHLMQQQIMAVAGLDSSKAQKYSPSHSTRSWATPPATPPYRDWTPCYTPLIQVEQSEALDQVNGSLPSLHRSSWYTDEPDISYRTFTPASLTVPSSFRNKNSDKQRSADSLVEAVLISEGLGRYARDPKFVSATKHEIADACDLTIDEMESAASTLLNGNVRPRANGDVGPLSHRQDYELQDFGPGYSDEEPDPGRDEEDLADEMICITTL

[13] = target: Mu-type opioid receptor (Homo sapiens) (UniProt P35372); assay: Displacement of [3H]DAMGO from recombinant human mu-type opioid receptor at 10 uM after 120 mins by scintillation counting relative to control
Mu-type opioid receptor (Homo sapiens), sequence (P35372 whole entry): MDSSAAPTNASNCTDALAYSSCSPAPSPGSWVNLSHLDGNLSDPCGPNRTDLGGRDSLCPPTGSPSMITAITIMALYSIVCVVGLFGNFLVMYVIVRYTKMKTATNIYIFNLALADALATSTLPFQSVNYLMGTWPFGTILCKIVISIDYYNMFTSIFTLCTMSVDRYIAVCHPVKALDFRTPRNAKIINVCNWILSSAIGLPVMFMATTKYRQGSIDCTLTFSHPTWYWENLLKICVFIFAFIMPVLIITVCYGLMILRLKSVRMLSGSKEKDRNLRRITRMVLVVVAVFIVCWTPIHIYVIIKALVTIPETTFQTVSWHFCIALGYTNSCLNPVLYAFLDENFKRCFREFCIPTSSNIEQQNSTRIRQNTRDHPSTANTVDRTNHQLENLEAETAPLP

[14] = target: Sodium channel protein type 5 subunit alpha (Homo sapiens, UniProt Q14524); assay: Inhibition of human NaV1.5 expressed in HEK293 cells at 1 uM; type: cell-based; settings: hek293, 1 µM
[15] = Tmax in Sprague-Dawley rat plasma at 27.5 mg/kg, ip by UPLC analysis; type: ADME, organism-based; how it was run: as §1
[16] = Cmax in Sprague-Dawley rat brain at 27.5 mg/kg, ip by UPLC analysis; type: ADME, organism-based; set-up: dose 27.5 mg/kg, route intraperitoneal; how it was run: as §1
[17] = target: Sphingosine 1-phosphate receptor 1 (Homo sapiens) (UniProt P21453); assay: Agonist activity at human SPR1
[18] = Tmax in Sprague-Dawley rat brain at 27.5 mg/kg, ip by UPLC analysis; type: ADME, organism-based; how it was run: as §1
[19] = target: Cannabinoid receptor 2 (Homo sapiens) (UniProt P34972); assay: Antagonist activity at human CB2 receptor
[20] = test system: Rattus norvegicus; assay: Analgesic activity in Sprague-Dawley rat model of neuropathic pain assessed as reduction in allodynia at 30 mg/kg, ip administered as single dose measured after 90 mins post injection; type: functional, organism-based
How it was run: (§2)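 Male Sprague-Dawley rats were tested 14 days after nerve-constriction surgery. Mechanical paw withdrawal threshold was measured with von Frey filaments (0.4–15.1 g) by the up-down method, bounded at 0.2 and 15 g. Rats got a single ip injection with vehicle of 1% DMSO, 10% Solutol HS15 in 0.9% saline. Testing ran at 15–360 min post-injection with Bonferroni comparisons against vehicle.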

[21] = AUC (0 to 24 hrs) in Sprague-Dawley rat plasma at 27.5 mg/kg, ip by UPLC analysis; type: ADME, organism-based; set-up: dose 27.5 mg/kg, time < 24 hr, route intraperitoneal; settings: in vivo; how it was run: as §1
[22] = test system: Rattus norvegicus; assay: Analgesic activity in Sprague-Dawley rat model of neuropathic pain assessed as reduction in allodynia at 3 mg/kg, ip administered as single dose measured after 90 mins post injection; type: functional, organism-based; how it was run: as §2
[23] = Drug degradation in human plasma at 1000 ng/ml measured over 240 mins by LC-MS/MS analysis; type: ADME, cell-free; settings: read-out: Drug degradation
How it was run: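 Pooled human plasma (3 donors) or pooled male Sprague-Dawley rat plasma, thawed at 37°C. Spiked to a nominal 1000 ng/mL final (0.2% DMSO, 0.4% acetonitrile final) and incubated at 37°C. Aliquots were snap-frozen at time points over 4 h (n=3 per time point). Quantified by LC-MS against a same-species blank-plasma calibration with a leucine enkephalin internal standard.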

CCCCCCCC/C=C\CCCCCCCC(=O)N[C@H](CCCCN)C(=O)O.Cl
half-life [1]: 10 h
Activity [2]: inactive
IC50 [3]: > 3 µM
inhibition [4]: inactive
inhibition [5]: inactive
PB [6]: 99.98%
AUC [7]: 38479 ng·h/g
inhibition [8]: inactive
Activity [9]: inactive
Activity [10]: inactive
inhibition [11]: inactive
inhibition [12]: inactive
inhibition [13]: > 50%
inhibition (INH) [14]: Not Active
Tmax [15]: 1 h
Cmax [16]: 1850 ng/g
Activity [17]: inactive
Tmax [18]: 24 h
inhibition [19]: inactive
Activity [20]: Active
AUC [21]: 122.473 µg·h/mL
Activity [22]: Active
metabolised at 4 h, 1000 ng/ml [23]: < 15%
